Among all 360,000 compounds or so, about 5,400 (1.5%) were called active.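 How the source made its calls: active means inhibition above a per-plate cutoff, the mean inhibition of test compounds on that plate plus 3 SD (cut at about 49% in these data); inactive means the rest.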 Many of the other results were omitted from the sample, so actives are more common in it than they were.
These compounds were tested against Trace amine-associated receptor 1 (Homo sapiens) (UniProt Q96RJ0) (assay: blockers of beta-PEA-driven TAAR1 calcium signal – Fluo-8 calcium fluorescence, CHO RD-HGA16 cells, primary screen (AID 624466;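 further: 0% = DMSO plus EC80 beta-PEA response and 100% = DMSO alone without agonist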)). Conditions: CHO RD-HGA16 TAAR1, Fluo-8 calcium fluorescence, antagonist; at 3 µM; stronger effect = higher value.
Summary of the method: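 Test system: hTAAR1-expressing CHO RD-HGA16 cells, Gα16-coupled; Probe or stimulus: EC80 β-phenethylamine stimulus; Compound dosing: single nominal final test compound concentration of 3 µM; Timing: 140 s kinetic read after compound, 140 s after agonist; Signal: Fluo-8 calcium-sensitive fluorescence; Measure: % inhibition of agonist calcium response; Controls: DMSO and EC80 PEA controls.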

Chain of Trace amine-associated receptor 1 (Homo sapiens) (Q96RJ0 whole entry, looked up, the tested form may be a part): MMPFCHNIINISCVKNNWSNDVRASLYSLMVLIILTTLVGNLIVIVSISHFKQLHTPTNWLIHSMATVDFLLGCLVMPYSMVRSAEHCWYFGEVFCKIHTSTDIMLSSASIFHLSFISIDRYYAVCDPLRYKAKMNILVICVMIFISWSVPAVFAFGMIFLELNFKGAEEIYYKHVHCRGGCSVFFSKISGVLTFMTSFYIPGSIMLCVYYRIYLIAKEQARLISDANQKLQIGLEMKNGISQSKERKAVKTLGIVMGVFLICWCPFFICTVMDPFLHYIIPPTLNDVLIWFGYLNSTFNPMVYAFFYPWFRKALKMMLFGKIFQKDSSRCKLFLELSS

Structure (SMILES) | inhibition
O=C(c1ccc(O)cc1)c1ccc(C(=O)O)c(C(=O)O)c1 | 17.8% (inactive)
COc1ccc(NS(=O)(=O)c2ccc(Oc3c(C#N)cccc3C#N)cc2)cc1 | 38.8% (inactive)
Nc1[nH]c(C(=O)c2ccc(Br)cc2)c(-c2ccc3c(c2)OCO3)c1C(=O)NCCc1c[nH]c2ccccc12 | -6.65% (inactive)
COc1ccc(CCNC(=O)COC(=O)Cc2ccccc2F)cc1 | -11.5% (inactive)
Cc1ccc(/C=N/NC(=O)C2=NNC(c3ccccc3)(c3ccccc3)C2)c(O)c1 | 0.27% (inactive)
CCOc1ccc(Nc2nc(Cl)nc(N3CCN(c4ccc(OC)cc4)CC3)n2)cc1 | 56.5% (active)
Cc1cc(C)c(SCCc2ccncc2)c(C)c1 | 11.4% (inactive)
Cc1ccc(S(=O)(=O)N[C@H]2CCC[C@@H]2O)cc1 | -6.11% (inactive)
CCCCn1nnnc1C(c1ccccc1)N1CCN(c2ccccc2OC)CC1 (centres undefined) | 12.1% (inactive)
CCCCC(O)C1=C[N+](=O)CC=C1 (centres undefined) | 0.52% (inactive)
CCCCc1c(-c2ccc(Br)cc2)ncn1CCc1ccccc1OC | 28.2% (inactive)
O=CN1CCN(C(=O)c2ccc(Br)o2)CC1 | -11.1% (inactive)
C=CC[C@@H](CC(=O)N[C@H](CO)Cc1ccccc1)C(=O)N[C@@H](COC(=O)[C@@H](CC=C)Cc1ccc(F)cc1)Cc1c[nH]c2ccccc12 | 9.92% (inactive)
Cc1ccccc1N/C(SCc1ccc(Cl)cc1)=C(/C#N)C(N)=O | -9.21% (inactive)
O=C(COC(=O)CCCSc1nc2ccccc2[nH]1)Nc1ccc(Oc2ccccc2)cc1 | 67.1% (active)
NC(=O)C1CCN(C(=O)c2ccc3c(=O)n(Cc4cccc(Br)c4)c(=S)[nH]c3c2)CC1 | -0.46% (inactive)
COc1ccccc1CNC(=O)C1CCCN(S(=O)(=O)c2cccc3cccnc23)C1 (centres undefined) | -10.9% (inactive)
O=C(NCc1ccc2c(c1)OCO2)c1c(-c2ccsc2)sc2ccccc12 | 77.1% (active)
O=C1NC[C@H](Cc2ccc(O)cc2)N(C[C@H]2CCCN2C[C@H](Cc2ccccc2)N2C[C@H](Cc3ccccc3)N(CCc3ccccc3)C(=O)C2=O)C1=O | -19.2% (inactive)
O=C(c1ccc(C(F)(F)F)cc1)N1CCC(=O)N([C@H](COCc2ccccc2)Cc2ccccc2)CC1 | 14.8% (inactive)
COc1ccc2[nH]c(C(=O)Nc3ccccc3Cl)cc2c1 | -23.7% (inactive)
COc1ccc2[nH]c3c(c2c1)CCN1C(=O)C(CC(=O)NCCc2ccccn2)C[C@H](C(=O)N2CCOCC2)[C@@]31C (some centres undefined) | 3.09% (inactive)
CC(C)(C)OC(=O)N1CCC(NC(=O)c2[nH]cnc2C(=O)N[C@@H](Cc2ccccc2)C(=O)OCc2ccccc2)CC1 | 35.6% (inactive)

Structure (SMILES) | inhibition
COc1ccccc1CNC(=O)c1ccc(CS(=O)(=O)c2ccccc2)o1 | 26.5% (inactive)
O=C(NCCN1CCOCC1)[C@H](Cc1ccccc1)N1C(=O)c2ccccc2C1=O | -8.4% (inactive)
Cc1ccccc1S(=O)(=O)N1[C@@H](c2cccc(Cl)c2)C(C(=O)OC(C)(C)C)=CC[C@H]1c1ccc(Cl)cc1 | -16.6% (inactive)
Nc1nnc(SCC(=O)Nc2ccc3nc(SCC(=O)Nc4ccccc4)sc3c2)s1 | 48.9% (active)
Nc1c(C(=O)Nc2ccc3c(c2)OCCO3)nnn1Cc1ccccc1 | 10.6% (inactive)
O=C(NN=Cc1ccco1)C(=O)Nc1ccc(Cl)c([N+](=O)[O-])c1 | 8.28% (inactive)
Cc1onc(-c2ccccc2)c1-c1nnc(COC(=O)c2ccc(N(C)C)cc2)o1 | 73.5% (active)
Cc1ccc2nc(-c3ccc(CN4CCC(n5cc(-c6ccccc6)[nH]c5=O)CC4)cc3)c(-c3ccccc3)nc2c1 | 14.1% (inactive)
COc1ccc(/C=C/C(=O)Nc2ccc(C34CC5CC(CC(O)(C5)C3)C4)cc2)cc1OC | 71.5% (active)
COc1ccc(NC(=O)COC(=O)Cn2c(C)nc3ccccc32)cc1OC | 13.9% (inactive)
COc1cc(NC(=O)c2cc(-c3ccc(F)cc3OC(C)C)n[nH]2)cc(OC)c1OC | 47.6% (inactive)
O=C(/C=C/c1ccco1)Nc1ccc(Oc2ccccc2)cc1 | 52.3% (active)
CC(C)[C@H]1COCCS(=O)(=O)N1Cc1ccccc1-c1cccc2c1sc1ccccc12 | -54.8% (inactive)
COc1ccc(CN(C)C(=O)Cc2c[nH]c3ccccc23)c(OC)c1OC | 4.63% (inactive)
O=C(CN1CCN(S(=O)(=O)c2cccc(Cl)c2)CC1)N1CCCCC1 | 6.11% (inactive)
O=C(CSc1nc2cccc(F)c2c(=O)n1-c1ccccc1)Nc1ccc2c(c1)CCC2 | -17.1% (inactive)
C/C(=N/O)c1ccc(N2C(=O)C3C4C=CC(C3C2=O)C2C3C(=O)N(c5ccc(/C(C)=N/O)cc5)C(=O)C3C42)cc1 (centres undefined) | -2.86% (inactive)
COc1cccc(NC(=O)Nc2ccc(F)cc2)c1 | 14.5% (inactive)
CCOc1cc(NC(=S)NCc2ccco2)c(OCC)cc1NC(=O)c1ccco1 | 9.19% (inactive)
O=C(CSc1nnc(COc2ccc(Cl)cc2)n1Cc1ccco1)N1CCNC1=O | 11.4% (inactive)
O=C(NCCCc1ccccc1)C1CCC(=O)N(CCc2ccc(Cl)cc2)C1 (centres undefined) | 2.14% (inactive)
CCOC(=O)c1c(N)c(C#N)nn1-c1ccccc1C(=O)OC | 5.89% (inactive)
c1ccc2c(c1)CCc1snnc1-2 | -2.49% (inactive)

Structure (SMILES) | inhibition
NC(=O)C1CCN(C(=O)c2ccc(F)c(S(=O)(=O)N3CCOCC3)c2)CC1 | 6.75% (inactive)
Nc1nc2c(ncn2[C@@H]2O[C@H](C(=O)N[C@@H](Cc3ccccc3)C(=O)NCc3ccccc3)[C@@H](O)[C@H]2O)c(=O)[nH]1 | -6.97% (inactive)
CS(=O)(=O)c1ccc(-c2nnn(CC(=O)Nc3ccc4c(c3)OCCO4)n2)cc1 | 21% (inactive)
Cc1cc(C)cc(N(CC(=O)NCC2CCCO2)S(=O)(=O)c2c(C)noc2C)c1 (centres undefined) | -14.5% (inactive)
COC(=O)[C@@]1(Sc2ccc(C)cc2)CC(=O)N(c2cccc(SC)c2)[C@@H]1c1ccccc1 | 67.8% (active)
COc1ccc2[nH]c(C(=O)N/N=C/c3cc(OC)c(OC)c(OC)c3)cc2c1 | 50.5% (active)
COc1ccc(C(=O)Nc2cccc(/C=C(/CCC(=O)O)c3nc4ccccc4s3)c2)cc1 | 57.2% (active)
O=c1c2cc(-c3ccccc3)sc2nc2n1N=C(c1cccs1)CS2 | -11.2% (inactive)
CCOC(=O)c1c(NC(=O)C2(C)Cc3ccccc3C(=O)O2)sc2c1CCCC2 (centres undefined) | -23.7% (inactive)
CC(C)CC1NC(=O)c2cc(Cl)ccc2-n2c1nc1ccccc1c2=O (centres undefined) | -6.66% (inactive)
CN(CCO)C(=O)c1nc[nH]c1C(=O)N(C)Cc1ccccc1 | -10.4% (inactive)
COc1cc(OC)cc(C(=O)OCC(=O)Nc2sccc2C(N)=O)c1 | 63% (active)
O=C(NCCN1CCOCC1)c1ccc(/C=C2\Sc3ccccc3N(Cc3ccc(F)cc3)C2=O)cc1 | 70.2% (active)
CCc1ccccc1OCC(=O)Nc1ccc(C)c(S(=O)(=O)N2CCCCCC2)c1 | 53.6% (active)
O=C1c2ccccc2S(=O)(=O)N1CC(O)Cn1c2ccccc2c2ccccc21 (centres undefined) | 62.3% (active)
CCOc1ccc(N(CC(=O)OC)S(=O)(=O)c2c(C)noc2C)cc1 | 1.95% (inactive)
Cc1nc2c(C(=O)NCc3cccs3)cnn2c(C)c1Cc1ccc(F)cc1 | 9.05% (inactive)
CN(c1ccccc1)S(=O)(=O)c1ccc(Cl)c(C(=O)OCC(N)=O)c1 | -0.08% (inactive)
CCOC(=O)c1cc2cc(OC)ccc2n1C1CCN(C)CC1 | -4.73% (inactive)
COC(=O)c1ccc(CN2C(=O)[C@]3(OCCC=C[C@H]3C)c3c(Br)cccc32)cc1 | -17.5% (inactive)
COc1ccc(-c2[nH]ncc2CN(C)Cc2cccnc2)c(F)c1 | -6.76% (inactive)
CNS(=O)(=O)c1cccc(C(=O)OCC(=O)N2c3ccccc3NC(=O)C2(C)C)c1 | 0.12% (inactive)
COC1(C2=NCCN2)COc2ccccc2O1 (centres undefined) | -15.3% (inactive)

Structure (SMILES) | inhibition
COc1ccc(NC(=O)c2cc(-c3cc(OC)c(OC)c(OC)c3)nc3ccccc23)c(OC)c1 | 3.05% (inactive)
CSCCC(NC(=O)COc1ccccc1)C(=O)Nc1ccc(C)cc1 (centres undefined) | -10.3% (inactive)
COc1ccccc1NS(=O)(=O)c1ccc(C(=O)N2CCN(c3ccccc3O)CC2)cc1 | 58.1% (active)
CC(=O)OCCN(CCCn1c(-c2ccncc2)nc2ccccc21)c1nc(-c2ccc(C)cc2)cs1 | 53.5% (active)
CC(C)(C)c1ccc(S(=O)(=O)NCC2CCN(C(=O)C(=O)c3cc4ccccc4o3)CC2)cc1 | 3.67% (inactive)
O=C(N[C@H](Cc1ccccc1)C(=O)N1CCCN(Cc2cccs2)CC1)[C@H]1O[C@@H](n2ccc(=O)[nH]c2=O)[C@H](O)[C@@H]1O | -9.92% (inactive)
COc1ccc(S(=O)(=O)N2CCOC2CNC(=O)C(=O)NCc2ccncc2)cc1C (centres undefined) | -15.9% (inactive)
O=C(Nc1ccc(Cl)cc1)c1cccc(OC(=S)N2CCOCC2)c1 | -20.4% (inactive)
COc1ccc(NS(=O)(=O)c2ccc(N3CCOCC3)c(NC(=O)/C=C/C(=O)O)c2)cc1 | -2.93% (inactive)
CS(=O)(=O)N1CCc2cc(C(=O)Nc3ccccc3)ccc21 | 9.11% (inactive)
O=C(Nc1cccc(NC(=O)c2ccc(Br)cc2)c1)c1ccccc1 | 66% (active)
CCc1ccc2c(c1)NC(=O)C2(C)Cc1ccc(OC(F)(F)F)cc1 (centres undefined) | 55.2% (active)
CN(C)S(=O)(=O)c1cccc(NC(=O)COC(=O)c2cc(=O)[nH]c(=O)[nH]2)c1 | -12.5% (inactive)
CN1CCCc2nc(-c3ccccc3)ccc21 | -0.46% (inactive)
Cc1ccc2oc(=O)ccc2c1 | 2.03% (inactive)
COC(=O)[C@]12C[C@H](CC(=O)NCc3ccccc3)C(=O)N(CCC3=CCCCC3)C1=C[C@H](C(C)(C)C)O[C@@H]2C | -44.8% (inactive)
C[C@H](NC(=O)[C@@H]1CCCN1C(=O)[C@@H]1CCCN1C(=O)c1ccccc1)c1ccccc1 | 2.01% (inactive)
Cc1cc(=O)[nH]c2nnnn12 | -7.21% (inactive)
CC(C)Oc1cc(F)ccc1-c1cc(C(=O)Nc2cccc(Cl)c2)[nH]n1 | 42.5% (inactive)
Cc1ccc2nc(-c3ccc(NC(=O)c4cccnc4)cc3)oc2c1 | 45.9% (inactive)
